Bioassay records: PubChem, several laboratories
Shown are actives, neighbours in structure and some others; about 2.2% of the full set was active somewhere.
bCat nuc transl: beta-catenin nuclear translocation modulation; HeLa beta-catenin nuclear translocation, immunofluorescence imaging; nuclear translocation activity, % at 5 µM; actives 0.3% (n = 190,000); AID 1665;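 active = nuclear translocation activity above 50% at 5 µM, with a well cell count of 50 or more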;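 also: per-cell ratio of nuclear to cytoplasmic median beta-catenin stain intensity; plate controls were DMSO negative control for no effect and GSK-3 inhibitor IX positive control for full effect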
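Test system: human HeLa cells, native beta-catenin. Compound dosing: 5 µM primary single dose, 0.1% DMSO, 0.02–20 µM confirmation series. Incubation: compound exposure 24 h at 37°C. Detection: beta-catenin immunostaining with DAPI counterstain, 20x imaging, 6 fields/well. Read-out basis: Nuclear/cytoplasmic beta-catenin signal ratio, % activation.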
Ba/F3 V617F tox: loss of viability in JAK2V617F-driven Ba/F3 cells; Ba/F3 EpoR-JAK2V617F viability, ATP luminescence; actives 1.1% (n = 220,000); inhibition, % at 5.6 µM;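 active = inhibition above the campaign mean plus 3 SD over all tested compounds, cut at about 24% in these data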;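 also: cytokine-independent growth of Ba/F3 cells driven by EpoR plus mutant JAK2; 0% = DMSO-treated cells and 100% = JAK inhibitor I control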
BaF3 parental: counter-screen for JAK2V617F inhibitors: parental Ba/F3 viability inhibitors | actives 1.1% (n = 220,000) | CellTiter-Glo ATP luminescence | AID 1486 | inhibition, % at 5.6 µM;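 active = inhibition above a per-campaign cutoff, the mean inhibition of all tested compounds plus 3 SD, cut at about 27% in these data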;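 also: 0% = DMSO wells and 100% = JAK Inhibitor I control wells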
MT stabilizer: microtubule stabilization, imaging screen | HeLa tubulin immunostaining HCS, 24 h; share of cells brighter than vehicle mean+2SD | % tubulin-high responders, % at 10 µM | actives 0.83% (n = 200,000) | AID 2205;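 active = plate Z-score above 3 for both tubulin-high and condensed-nucleus cell shares, with cell loss under 80%, at 10 µM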;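 also: anti alpha tubulin signal scored within the nucleus-defined area of each cell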
APP 5UTR inh: APP translation inhibition. SH-SY5Y APP 5'UTR-luciferase reporter, luminescence. inhibition, % at 2 µM. actives 0.82% (n = 190,000);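 active = inhibition above a set limit, derived from the sample mean plus 3 SD, cut at about 45% in these data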
IEC-6 cytotox: kills IEC-6 intestinal cells in KLF5 counter-screen. IEC-6 cytotoxicity, luminescence viability. actives 0.78% (n = 290,000). inhibition, % at 5 µM; in the data active = inhibition above about 22%;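 also: 0% = plate median of test compound wells and 100% = cytotoxic reference compound wells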
* = called active by the depositor; . = not tested or not shown.

SMILES | bCat nuc transl | Ba/F3 V617F tox | BaF3 parental | MT stabilizer | APP 5UTR inh | IEC-6 cytotox
CCOc1ccccc1NC(=S)/C(=C(\[O-])c1ccc2c(c1)OCCO2)[n+]1ccc(CC)cc1 | -1.5 | 0.1 | 3.9 | 2.6 | . | -5.2
Cc1ccc(N2CC(O)(c3cccs3)[N+]3=C2CCCC3)cc1 (centres undefined) | 2.7 | 9.1 | 45.2* | 2.7 | -3.7 | 4.2
C=CCn1c(C)cc(C2=NNC(=NCc3ccccc3)SC2)c1C | 36.7 | 0.5 | 4.3 | 15.4* | -138.8 | -4.7
COc1ccc(CCN(C)c2ncnc3sccc23)cc1OC | -1.0 | 4.7 | 0.6 | 9.6 | 1.9 | -0.8
COc1ccc(/C=C2\CCOC2=O)cc1 | -4.6 | -3.9 | 3.3 | 3.6 | -10.8 | 4.4
Cc1ccc(/C=C/C(=O)c2cc(Br)ccc2OC(=O)c2ccco2)cc1 | 0.1 | -4.5 | 1.2 | 1.9 | 50.6* | -4.0
O=C(CNS(=O)(=O)c1ccc([N+](=O)[O-])cc1)N/N=C/c1ccc(O)cc1O | . | . | . | . | . | 4.6
O=C(Nc1cccc(Cl)c1)Nc1ccnc(-c2cccnc2)n1 | 1.7 | 7.5 | 0.5 | 2.6 | 56.5* | -9.5
CC(C)(C)SCCNC(=O)/C=C/c1ccccc1 | 0.6 | -0.3 | 44.9* | . | . | -0.2
CCCCCCOc1ccc(OC(=O)c2ccncc2)cc1 | -4.0 | 44.0* | 32.1* | 4.4 | -2.8 | 13.4
NC(=S)N=Nc1c(O)n(CCCl)c2ccc(Br)cc12 | -3.3 | -3.1 | 6.7 | . | . | 0.7
CC1(C)C2CCC1(C)C(OC(=O)c1ccccc1C(=O)O)C2 (centres undefined) | -0.4 | -3.7 | 1.1 | . | . | -2.0
CC1=C(C(=O)c2ccccc2)C(c2ccc(OC(F)F)cc2)NC(=S)N1 (centres undefined) | 4.4 | -1.7 | 1.9 | 22.4* | -9.4 | 19.8
CC1(C)CC(NS(=O)(=O)c2ccc(C(C)(C)C)cc2)CC(C)(C)N1 | . | . | . | . | . | -8.4
Cc1ccc(-c2csc(NC(=O)c3ccc(C)o3)n2)cc1 | . | 1.7 | 5.0 | 3.5 | -12.9 | -6.7
COc1ccc(C2=NOC(COc3ccc([N+](=O)[O-])cc3)C2)cc1 (centres undefined) | 0.2 | -3.4 | -0.3 | . | . | -2.3
COc1cccc(COc2cc3ccccc3nc2C)c1 | -1.3 | 41.7* | 42.9* | 2.5 | -17.5 | 5.6
CC(=O)OC(COC1C[C@@H]2CC[C@@]1(C)C2(C)C)C[N+]1(C)CCCCC1 (some centres undefined) | -2.8 | 0.5 | 39.2* | . | . | -1.4
Cc1cccc(N2CC(O)(c3cccs3)[N+]3=C2CCCCC3)c1 (centres undefined) | 2.1 | 30.2* | 51.6* | 4.3 | 0.9 | -1.1
COc1ccc(NC(=O)Cn2nnc(-c3ccccc3NC(=O)c3cccs3)n2)cc1 | -0.7 | -3.1 | -2.6 | 19.2* | -0.3 | 4.4
NC(=S)N=Nc1c(O)n(Cc2ccc(Br)cc2)c2ccccc12 | 8.6 | -0.6 | 0.9 | 19.9 | 57.8* | -4.9
C(#Cc1ccccc1)C[N+]1(CC#Cc2cccc3ccccc23)CCCC1 | 2.3 | 97.2* | 81.5* | 1.9 | -8.1 | 7.1
CCOC(=O)/C=C/COc1ccccc1[N+](=O)[O-] | -3.0 | 1.4 | 8.5 | 4.1 | -40.1 | -2.4
C#CC[N+]1(CC#Cc2ccccc2)CCCC1 | -0.1 | 40.2* | 45.5* | 1.7 | -14.0 | 6.3
CC(C)CN1CCC(=O)N([C@H](CO)Cc2ccccc2)CC1 | . | . | . | . | . | 5.9
SMILES | bCat nuc transl | Ba/F3 V617F tox | BaF3 parental | MT stabilizer | APP 5UTR inh | IEC-6 cytotox
COc1ccc(CNC(=O)C2CC(c3ccc(F)cc3)=NO2)cc1 (centres undefined) | 0.8 | -4.9 | 1.3 | 1.4 | 1.6 | 3.3
O=C(c1ccccc1C(=O)N(c1ccccc1)c1ccccc1)N1CCCCC1 | -2.1 | 4.1 | 7.5 | 1.2 | -9.6 | 1.3
Cc1ccc(NC(=O)CN2C(=O)N/C(=C\c3cccnc3)C2=O)cc1 | -3.3 | -5.4 | 0.2 | 3.8 | 53.7* | -3.4
C#CC[N+]1(CC#Cc2cccc3ccccc23)CCOCC1 | -0.5 | 80.7* | 50.1* | 1.8 | -12.8 | 1.0
COC(=O)/C=C/c1ccccc1S(=O)(=O)N(Cc1ccccc1)Cc1ccco1 | 73.8* | . | . | . | . | .
O=C(CCl)c1ccc2c(c1)CCN2C(=O)C1CCCCC1 | -1.9 | 0.0 | 5.5 | 2.0 | 14.7 | -0.1
Cc1ccc2c(c1)N(Cc1ccc([N+](=O)[O-])cc1)C=NS2(=O)=O | . | . | . | . | . | -3.9
O=C(OCN1C(=O)c2ccccc2C1=O)c1cccs1 | -1.9 | 1.6 | 93.7* | 4.8 | -36.9 | -2.1
